This note sets out measurements from ChEMBL document CHEMBL1132375, “Synthesis and biochemical evaluation of 3-fluoromethyl-1,2,3, 4-tetrahydroisoquinolines as selective inhibitors of phenylethanolamine N-methyltransferase versus the alpha(2)-adrenoceptor” (J Med Chem, 1999).

For assay [1], the target named is Adrenergic receptor alpha-2 (Rattus norvegicus) (UniProt P22086+P19328+P22909). As to the kind of experiment: Ratio for binding affinity towards alpha-2 adrenoceptor to PNMT. Format: protein assay. Summed up:
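Ratio of α2-adrenoceptor Ki (rat cortex, [3H]clonidine binding) to PNMT Ki (bovine adrenal enzyme, radiochemical assay with phenylethanolamine substrate).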

Assay [2] addresses T1, Adrenergic receptor alpha-2 (Rattus norvegicus, UniProt P22086+P19328+P22909).
T1 sequence (P22086 whole entry): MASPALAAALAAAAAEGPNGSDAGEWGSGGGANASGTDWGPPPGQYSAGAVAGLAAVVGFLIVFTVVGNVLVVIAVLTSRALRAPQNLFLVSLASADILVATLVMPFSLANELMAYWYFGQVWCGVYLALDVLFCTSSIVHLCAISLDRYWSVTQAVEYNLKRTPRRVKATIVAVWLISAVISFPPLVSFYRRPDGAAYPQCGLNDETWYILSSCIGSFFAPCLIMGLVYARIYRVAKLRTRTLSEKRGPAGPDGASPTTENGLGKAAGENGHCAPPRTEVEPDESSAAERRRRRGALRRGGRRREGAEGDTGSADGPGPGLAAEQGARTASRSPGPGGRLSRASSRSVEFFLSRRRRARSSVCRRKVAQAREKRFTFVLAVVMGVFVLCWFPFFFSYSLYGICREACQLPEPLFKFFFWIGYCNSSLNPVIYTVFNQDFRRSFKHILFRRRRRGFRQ
T1 sequence (P19328 whole entry): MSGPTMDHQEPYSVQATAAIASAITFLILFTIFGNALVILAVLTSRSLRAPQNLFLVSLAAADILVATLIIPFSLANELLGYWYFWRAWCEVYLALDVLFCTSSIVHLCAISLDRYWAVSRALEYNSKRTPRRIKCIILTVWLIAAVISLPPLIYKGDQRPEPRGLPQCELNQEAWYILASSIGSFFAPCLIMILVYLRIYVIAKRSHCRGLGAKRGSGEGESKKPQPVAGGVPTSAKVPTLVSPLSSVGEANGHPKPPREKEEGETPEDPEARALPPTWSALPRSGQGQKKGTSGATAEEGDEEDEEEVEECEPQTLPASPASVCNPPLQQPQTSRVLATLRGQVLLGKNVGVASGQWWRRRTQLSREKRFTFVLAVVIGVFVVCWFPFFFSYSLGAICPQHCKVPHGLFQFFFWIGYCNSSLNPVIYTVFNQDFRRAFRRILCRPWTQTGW
T1 sequence (P22909 whole entry): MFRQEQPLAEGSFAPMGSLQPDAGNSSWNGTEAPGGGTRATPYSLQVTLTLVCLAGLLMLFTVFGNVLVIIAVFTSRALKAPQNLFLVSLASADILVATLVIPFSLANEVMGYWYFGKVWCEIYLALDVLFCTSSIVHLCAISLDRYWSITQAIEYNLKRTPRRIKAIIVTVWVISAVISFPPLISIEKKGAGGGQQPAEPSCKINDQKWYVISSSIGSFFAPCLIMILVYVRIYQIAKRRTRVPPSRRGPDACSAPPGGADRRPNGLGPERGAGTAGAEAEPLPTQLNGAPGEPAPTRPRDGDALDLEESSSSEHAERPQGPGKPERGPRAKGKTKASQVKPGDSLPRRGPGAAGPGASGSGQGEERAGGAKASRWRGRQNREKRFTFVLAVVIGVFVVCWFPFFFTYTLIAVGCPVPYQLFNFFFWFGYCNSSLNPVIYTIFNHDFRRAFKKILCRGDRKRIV
Put plainly: Compound was tested in vitro for its affinity towards rat Alpha-2 adrenergic receptor. It is filed as protein assay. The procedure, abridged: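 Membranes from male Sprague-Dawley rat cortex, homogenized in ice-cold 50 mM Tris/HCl pH 7.7 and washed by three 50000g spins. Incubated with [3H]clonidine (final 2.0 nM) and varied inhibitor concentrations, 25 °C for 30 min, then vacuum-filtered on GF/B and counted. Nonspecific binding with 2 μM phentolamine. IC50 by log-probit, converted to Ki = IC50/(1+[clonidine]/KD).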

Assay [3] addresses T2, Phenylethanolamine N-methyltransferase (Bos taurus, UniProt P10938).
T2 sequence (P10938 whole entry): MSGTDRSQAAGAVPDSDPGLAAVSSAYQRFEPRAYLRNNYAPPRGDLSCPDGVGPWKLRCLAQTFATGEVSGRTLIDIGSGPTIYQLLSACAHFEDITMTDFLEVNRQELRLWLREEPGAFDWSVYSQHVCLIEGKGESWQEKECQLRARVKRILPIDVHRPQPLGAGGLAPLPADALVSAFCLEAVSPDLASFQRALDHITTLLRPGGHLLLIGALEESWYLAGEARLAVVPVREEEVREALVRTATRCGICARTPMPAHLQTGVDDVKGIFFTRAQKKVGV
Put plainly: Affinity for bovine Phenylethanolamine N-Methyltransferase (PNMT).

For assay [4], the target named is T2, Phenylethanolamine N-methyltransferase. Put plainly: Affinity for bovine Phenylethanolamine N-Methyltransferase.

Take `FCC1Cc2ccccc2CN1` (centres undefined): the Ratio in assay [1] was 2.5. Further, the Ki in assay [2] turned out to be 3800 nM; in assay [3] it was 1500 nM.
`OCC1Cc2ccccc2CN1` (centres undefined): the Ratio in assay [1] was 6.
Take `O=S(=O)(Nc1ccc(Cl)cc1)c1ccc2c(c1)CNC(CF)C2` (centres undefined): in assay [1], the Ratio was 220. Moreover, the inhibitory constant (Ki) in assay [2] worked out at 160000 nM; in assay [4], 740 nM.
For the molecule `CCC1Cc2ccccc2CN1` (centres undefined), the Ratio in assay [1] amounted to 0.028.
In the case of `FCC1Cc2ccc(Br)cc2CN1` (centres undefined), in assay [1], the Ratio turned out to be 10. Further, the Ki in assay [2] amounted to 6400 nM; in assay [3], 640 nM.
Regarding `Clc1ccc2c(c1Cl)CNCC2`, in assay [1], the Ratio turned out to be 0.095.
As to `CS(=O)(=O)c1ccc2c(c1)CNC(C(F)(F)F)C2` (centres undefined), the Ratio in assay [1] was 110.
As for `FCC1Cc2ccc(I)cc2CN1` (centres undefined), the Ratio in assay [1] stood at 34. In addition, the Ki came to 7100 nM in assay [2] and 210 nM in assay [4].
For `NS(=O)(=O)c1ccc2c(c1)CNC(CF)C2` (centres undefined) the same measures were 1000, 680000 nM and 660 nM.
As for `CS(=O)(=O)c1ccc2c(c1)CNC(CF)C2` (centres undefined), the Ratio in assay [1] was 140. The Ki in assay [2] amounted to 230000 nM; in assay [4], 1600 nM.
Consider `FCC1Cc2ccc(C(F)(F)F)cc2CN1` (centres undefined), for which the Ratio in assay [1] turned out to be 130. Moreover, the inhibition constant Ki worked out at 41000 nM in assay [2] and 320 nM in assay [3].
On to `O=S(=O)(NCc1ccccc1)c1ccc2c(c1)CNC(CF)C2` (centres undefined), for which, in assay [1], the Ratio came out at 17. The values for the inhibitory constant (Ki) in assay [2] and in assay [4] were 110000 nM and 6500 nM, respectively.
On to `COCC1Cc2ccccc2CN1` (centres undefined), for which, in assay [1], the Ratio was 0.3.
On to `CNS(=O)(=O)c1ccc2c(c1)CNC(CF)C2` (centres undefined), for which the Ratio in assay [1] turned out to be 130. Besides, the values for the Ki in assay [2] and in assay [4] were 310000 nM and 2400 nM, respectively.
For the molecule `CS(=O)(=O)c1ccc2c(c1)CNC(CO)C2` (centres undefined), the Ratio in assay [1] came out at 1000.
For `NS(=O)(=O)c1ccc2c(c1)CNC(CO)C2` (centres undefined), the Ratio in assay [1] is 4100.
For the molecule `N#Cc1ccc2c(c1)CNC(CF)C2` (centres undefined), the Ratio in assay [1] is 420. The inhibitory constant (Ki) in assay [2] worked out at 460000 nM; in assay [4], 1100 nM.
Regarding `COc1ccc2c3c([nH]c2c1)C=NCC3`, the Ratio in assay [1] came out at 4.4.
For the molecule `FCC1Cc2ccc(N=C=S)cc2CN1` (centres undefined), the Ratio in assay [1] was 39. Besides, the inhibition constant (Ki) came to 22000 nM in assay [2] and 570 nM in assay [3].
On to `CC1Cc2ccccc2CN1` (centres undefined), for which the Ratio in assay [1] turned out to be 0.36.
Turning to `O=[N+]([O-])c1ccc2c(c1)CNC(CF)C2` (centres undefined), in assay [1], the Ratio came out at 140. The Ki in assay [2] came out at 76000 nM; in assay [4] it was 540 nM.
In the case of `FC(F)(F)C1Cc2ccc(Br)cc2CN1` (centres undefined), the Ratio in assay [1] worked out at 1900.
In the case of `[N-]=[N+]=Nc1ccc2c(c1)CNC(CF)C2` (centres undefined), the Ratio in assay [1] was determined as 28. Besides, the Ki came out at 47000 nM in assay [2] and 1700 nM in assay [3].
